Reference: ChEMBL document CHEMBL1150296, “Synthesis and DNA cleaving activity of water-soluble non-conjugated thienyl tetraynes” (Bioorg Med Chem, 2008)
Values belong to the compound of their own block, whether it stands above or below them. Calls of active or inactive are those of the source. The calls are words filed in the database; no cut-off is given here.

What was measured:
Escherichia coli [1] = assay: Effect on DNA cleavage in ampicillin resistant Escherichia coli DH5alpha transformed pBluescript 2 KS+ DNA assessed as number of colonies at 1 mM after 15 hrs by transformation assay
Outline: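 Plasmid DNA (2.0 µg) exposed to tetrayne at 1.0 mM (final DMSO 3.0%) at 37 °C, recovered by ethanol precipitation, redissolved in water and heated 60 °C for 10 min. Heat-shock transformation of competent E. coli (DH5a or JM109) at 42 °C for 1 min, 1 h recovery in LB at 37 °C, plating on ampicillin (100 mg/L) LB agar, 37 °C for 15 h; colonies counted.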

Escherichia coli [2] = assay: Induction of Escherichia coli pBluescript 2 KS+ DNA cleavage assessed as decrease in form 1 at 1 mM by gel electrophoresis
Outline: (§1)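 pBluescript II KS+ (2.0 µg) incubated overnight at 37 °C with tetrayne in 20 µL, final DMSO 3.0%. Level 1.0 mM; 0.1, 0.3, 0.6 mM also run for the dose series. DNA ethanol-precipitated, redissolved, held 60 °C 10 min then 37 °C 30 min, run on 0.7% agarose; ethidium bromide stain, UV imaging of supercoiled, nicked and linear forms.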

Escherichia coli [3] = assay: Induction of Escherichia coli pBluescript 2 KS+ DNA cleavage by gel electrophoresis; outline: as §1
Escherichia coli [4] = assay: Induction of Escherichia coli pBluescript 2 KS+ DNA cleavage assessed as linear form 3 at 1 mM by atomic force microscopy
Outline: (§2)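 Plasmid exposed to tetrayne (1.0 mM, 37 °C, 6 h), ethanol-precipitated, pellet taken up in water. Sample spotted on flat mica for 1 min at room temperature, excess water blown off with air, then single DNA molecule shapes imaged by atomic force microscopy.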

Escherichia coli [5] = assay: Induction of Escherichia coli pBluescript 2 KS+ DNA cleavage assessed as increase in nicked form 2 at 1 mM by gel electrophoresis; outline: as §1
Escherichia coli [6] = assay: Induction of Escherichia coli pBluescript 2 KS+ DNA cleavage assessed as increase in form 3 at 1 mM by gel electrophoresis; outline: as §1
Escherichia coli [7] = assay: Induction of Escherichia coli pBluescript 2 KS+ DNA cleavage assessed as formation of burst star shaped architecture at 1 mM by atomic force microscopy; outline: as §2

Structure (SMILES): CN(C)C
Activity (Escherichia coli [1]): > 1000

Structure (SMILES): COCc1ccccc1C#CC#Cc1cc(CN(C)C)sc1C(=O)C#CC#CC(C)(C)C
Activity (Escherichia coli [1]): 8 | Activity (Escherichia coli [2]): Active | Activity (Escherichia coli [3]): Dose-dependent effect | Activity (Escherichia coli [4]): Active | Activity (Escherichia coli [5]): Active | Activity (Escherichia coli [6]): Active | Activity (Escherichia coli [7]): Active

Structure (SMILES): COCc1ccccc1C#CC#Cc1cc(CN(C)C)sc1C(O)C#CC#CC(C)(C)C (stereo unspecified)
Activity (Escherichia coli [1]): > 1000

More lines, now with the values ahead:

Activity (Escherichia coli [1]): > 1000
Structure (SMILES): COCc1ccccc1C#CC#Cc1cc(C(=O)O)sc1C(=O)C#CC#CC(C)(C)C

Activity (Escherichia coli [1]): > 1000
Structure (SMILES): COCc1ccccc1C#CC#Cc1cc(C(=O)O)sc1C(O)C#CC#CC(C)(C)C (stereo unspecified)
